Assay outcomes: PubChem, Johns Hopkins Ion Channel Center
This is a sample that favours compounds with a hit; in the whole collection about 2.3% have one here.
TRPC4 potent – positive allosteric modulators of TRPC4, primary screen, cell-based, mouse TRPC4beta, HEK293 mu-opioid, Fluo-4 calcium; Short transient receptor potential channel 4 (Mus musculus), Q9QUQ5; DAMGO EC20, Fluo-4 Ca2+ flux; active compounds read high; B-score at 10 µM; hit rate 0.42% among 310,000; AID 2227, 2009;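 active means B-score of calcium response area above 5 SD of library B-scores, with initial fluorescence ratio within 5 SD of library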
TRPC4 block – inhibitors of mouse TRPC4 channel, primary screen, Fluo4 calcium, HEK293 TRPC4beta/mu-opioid cells | DAMGO-evoked Fluo4 calcium flux; active compounds read low | B-score at 10 µM | hit rate 0.39% among 300,000 | AID 2247, 2010;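 active means B-score over 3 SD under the library average, no early fluorescence shift, positive overall ratio signal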
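Material: HEK293 cells with stable TRPC4beta plus mu-opioid receptor expression; probe or stimulus: DAMGO in two steps, submaximal then maximal; technique: Fluo4 calcium fluorescence by kinetic imaging, 5 s 1 Hz baseline; measure: integrated fluorescence ratio relative to baseline, converted to per-well B score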
TRPC6 inhibitor – mouse TRPC6 channel inhibitors, primary screen, cell-based, HEK293, membrane potential dye | Short transient receptor potential channel 6 (Mus musculus), Q61143 | ACh-evoked depolarization; active compounds read low | B-score at 10 µM | hit rate 1.1% among 310,000;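 active means B-score under library mean minus 3 SD, initial fluorescence not abnormally high, positive integrated signal ratio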;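 further: B-score derived from integrated fluorescence ratio over the kinetic read; more negative B-score means stronger inhibition of depolarization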
TRPC4 agonist – activators of mouse TRPC4 channel, primary screen, Fluo4 calcium, HEK293 TRPC4beta/mu-opioid cells; Short transient receptor potential channel 4 (Mus musculus), Q9QUQ5; Fluo4 calcium fluorescence; active compounds read high; B-score at 10 µM; AID 2237, 2010; hit rate 0.49% among 310,000;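 active means B-score above 5 SD of library B-scores, and initial fluorescence ratio not above library mean plus 5 SD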;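 further: positive B-score marks a calcium rise read as TRPC4 activation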
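Assay system: HEK293 stable line with TRPC4beta plus mu-opioid receptor. Times: dye 45 min RT, read 110 s. Measured by: kinetic Fluo4 calcium fluorescence. Measure: B score of integrated ratio. Controls: assay buffer as low control, maximal DAMGO as high control.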
TRPC6 activator – mouse TRPC6 channel activators, primary screen, cell-based, HEK293, membrane potential dye. Short transient receptor potential channel 6 (Mus musculus), Q61143. B-score at 10 µM. HEK293-TRPC6 membrane potential dye fluorescence; active compounds read high. hit rate 0.13% among 310,000;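 active means B-score of the integrated fluorescence ratio above library mean plus 3 SD, and starting fluorescence ratio within library mean plus 5 SD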;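 further: higher score means more depolarization so channel activation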
Of the large screens only hits and unclear results are named; the others gave an inactive call.

CC(=O)N1c2ccccc2C2(O)N=C(C)SC12 (stereo not given)	none
O=C1CC(N2CCN(c3nc4ccccc4s3)CC2)C(=O)N1c1cccc(F)c1 (stereo not given)	TRPC4 potent 10
COc1ccc(C(=O)OCCN2CCCCC2)cc1	none
CCOC(=O)/C(=N\O)C1=NC(C)(C)Cc2ccccc21	none
Cc1ccc(S(=O)(=O)Nc2nc3ccc(S(C)(=O)=O)cc3s2)cc1	none
CCCc1ccc(OCC(=O)NNC(=O)c2cccnc2)cc1	none
O=C(CCCN1C(=O)c2cccc3cccc(c23)C1=O)N1CCN(c2ccc(F)cc2)CC1	none
Cc1ccc2c(c1)N(C(=O)CCC(=O)Nc1ccccc1Br)CC(C)O2 (stereo not given)	TRPC4 block -9
CCC(C)N(C(=O)Cn1nnc2ccccc21)C(C(=O)Nc1ccc(F)cc1)c1cccc(OC)c1 (stereo not given)	TRPC6 activator 14
CCCCCC(=O)NNC(=S)NC(=O)c1ccc([N+](=O)[O-])cc1	TRPC4 agonist 79
COc1ccc(NC(=O)C2CCN(S(=O)(=O)c3ccc(OC)c(OC)c3)CC2)cc1	none
CCCCNc1nc(-c2ccccc2)c(C(=O)OCC)cc1C#N	TRPC4 block -6
Cc1cc(Nc2ccc(C)c(C)c2)c2ccccc2n1	TRPC4 block -6
CN(C)CCOC(=O)c1cccc(Br)c1	TRPC4 potent 10, TRPC4 agonist 44
CCN(CC)CCSc1nc(O)c(-c2ccccc2)c(=O)n1-c1ccccc1	none
COc1ccc(C(CNC(=O)c2cccc(S(=O)(=O)NCc3ccccc3)c2)N(C)C)cc1 (stereo not given)	TRPC4 agonist 159
Cc1cc(C)c2nc(N3CCC(C(=O)NCC4CCCO4)CC3)sc2c1 (stereo not given)	none
Cc1ccc(C2(C)NC(=O)N(CC(=O)Nc3cc(S(=O)(=O)N(C)C)ccc3C)C2=O)cc1 (stereo not given)	none
COc1ccc(C(CCN2CCCCC2)c2c(OC)cc(OC)c3c(-c4ccccc4)cc(=O)oc23)cc1 (stereo not given)	none
COc1cc(C(CC(=O)O)n2cnnn2)ccc1OC(C)C (stereo not given)	none
COc1ccc(CCN(C)C(=O)c2cc(S(=O)(=O)N3CCCCC3)ccc2Cl)cc1OC	TRPC4 block -7
Cn1c(=O)[nH]c(=O)c2c1nc(SCCCO)n2CCCc1ccccc1	none
CC(C)CN1CCN(Cc2cccn2-c2cccnc2)CC1CCO (stereo not given)	none
O=C(Nc1cc(Cl)ccc1Cl)Nn1cnnc1	none
C=CCc1cccc2cc(C(=O)NNC(=O)CC#N)c(=O)oc12	none
CCOC(=O)C1(Cc2ccccc2)CCN(CC2CC=CCC2)CC1 (stereo not given)	TRPC4 block -6
CN1CCCC(OC(=O)c2cccc(Br)c2)C1 (stereo not given)	TRPC4 agonist 58
CC(NC(=O)/C=C/c1ccc(Br)cc1)c1ccc(Cl)cc1 (stereo not given)	none
COC(=O)c1sc(NC(=S)NC(=O)c2ccccc2C)nc1C	TRPC4 agonist 49
CCCCNc1nc(=S)[nH]c2cc(OC)c(OC)cc12	TRPC4 block -8
COc1ccc(Cl)cc1N(CC(=O)NC(C)(C)C)S(=O)(=O)c1ccc(C)c([N+](=O)[O-])c1	none
O=C(CCN1CCN(Cc2ccccc2)CC1)Nc1cccc(Br)c1	TRPC4 potent 20
Cc1ccc(C(=O)NNC(=O)c2ccco2)cc1	none
COc1cccc(OCc2cc(C(=O)N(C)Cc3nc4ccccc4[nH]3)no2)c1	none
Clc1ccc(-c2csc3ncnc(NCCN4CCOCC4)c23)cc1	TRPC4 block -5
CN1CCN(NC(=S)Nc2ccc(OC(F)F)cc2)CC1	none
COc1cc(CNCCCN2CCOCC2)cc(Br)c1OCc1ccc(Cl)cc1	TRPC4 block -6
CNC[C@@H](Cc1ccccc1)NC[C@@H](CC1CCCCC1)NCCCc1ccccc1	TRPC4 agonist 77
O=C(Nc1ccc(F)cc1)N1CCN(c2nc3ccccc3s2)CC1	none
CC(=O)c1cccc(N(C(=O)CNC(=O)c2ccco2)C(C(=O)NCC2CCCO2)c2ccccc2)c1 (stereo not given)	TRPC4 potent 11
COCCOc1cc(NC(=O)CS(=O)(=O)CC(=O)N(C)C)c(Cl)cc1Cl	none
CCOC(=O)c1c(C)n(C)c2ccc(OCC(O)CNCCc3ccccc3)cc12 (stereo not given)	TRPC4 potent 21
CC[n+]1c(/C=C/N(C)c2ccccc2)oc2ccc(F)cc21	none
NC(=O)c1nsc(C(=O)N(Cc2ccccc2Cl)C(C(=O)NCC2CCCO2)c2ccc(O)cc2)c1N (stereo not given)	TRPC4 block -8
Cc1cccc(NC(=S)N2CCN(c3ccc(F)cc3)CC2)c1	none
Cc1cccc(C(C(N)=O)c2ncc(C(F)(F)F)cc2Cl)c1 (stereo not given)	none
CN(C)S(=O)(=O)c1ccc(Cl)c(C(=O)NC2CCN(Cc3ccccc3)C2)c1 (stereo not given)	TRPC4 potent 19
CCC1(c2ccc(F)cc2)NC(=O)N(CC(=O)c2cc(C)n(C3CC3)c2C)C1=O (stereo not given)	TRPC4 potent 16, TRPC4 agonist 54
Cn1c(C(=O)NCCN2CCOCC2)cc2c(=O)n3ccccc3nc21	none
CN(C)CC/C=C1/c2ccc(F)cc2Sc2ccc(Cl)cc21	TRPC6 inhibitor -5.8
CC(=O)Nc1ccc(S(=O)(=O)N2CCN(c3cc(C(F)(F)F)ccn3)CC2)cc1	none
COc1cc(C)c(CN2CCC(n3nccc3NC(=O)C3CC3)CC2)cc1C	none
CN(C)CCN(C(=O)c1ccc(S(=O)(=O)N(C)c2ccccc2)cc1)c1nc2cc3c(cc2s1)OCO3	none
COc1ccc(S(=O)(=O)NNC(=O)Cc2csc(C)n2)cc1[N+](=O)[O-]	none
O=C1CC(O)(C(F)(F)F)Oc2c1ccc1ccccc21 (stereo not given)	TRPC4 agonist 142
Cc1cc(C)n(-c2nc(SCC(=O)O)c3c4c(sc3n2)COC(C)(C)C4)n1	none
OCC1CCCCN1CCNCc1cn[nH]c1-c1cccc2ccccc12 (stereo not given)	none
Cc1ccc(-c2csc3ncnc(NCCN4CCOCC4)c23)cc1	TRPC4 block -6
Cc1ccccc1OCC(=O)NNC(=S)NC(=O)c1ccco1	TRPC4 agonist 88
COc1ccc(-n2c3c(cc(C(=O)NNc4ccccc4)c2=O)C(=O)CC(C)(C)C3)cc1	TRPC4 agonist 70
COc1cccc(CNC(=O)CCC2CCCN(C/C=C/c3ccccc3OC)C2)c1 (stereo not given)	TRPC4 agonist 73
COc1ccc(S(=O)(=O)N2CCCCCC2)cc1NC(=O)c1ccccc1	none
CCOC(=O)CCn1c(=O)c2c(nc(Br)n2Cc2ccccc2)n(C)c1=O	TRPC4 block -5
